According to article PMC5084670 (Cancer Science, 2016):
Marks after values point to notes of the source that are not given here.

Assay: Phase I dose-escalation study: safety, adverse events
Format: in vivo, human
Outline: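 Oral test compound was given once daily in 28-day cycles after a 7-day single-dose run-in, in Japanese and Hong Kong/Taiwan groups escalated separately. Toxicity was graded by CTCAE v3.0 using laboratory tests, physical examination, vital signs, weight and periodic ECG. DLTs were grade 3–4 events over the run-in plus cycle 1. MTD was set by an adaptive Bayesian logistic regression model with overdose control.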

[1] = group 1, 400 mg q.d. (n = 12), All grades
[2] = group 1, 400 mg q.d. (n = 12), Grade 3
[3] = group 1, 400 mg q.d. (n = 12), Grade 4
[4] = group 1, 600 mg q.d. (n = 9), All grades
[5] = group 1, 600 mg q.d. (n = 9), Grade 3
[6] = group 1, 600 mg q.d. (n = 9), Grade 4
[7] = group 1, All patients (n = 21), All grades
[8] = group 1, All patients (n = 21), Grade 3
[9] = group 1, All patients (n = 21), Grade 4
[10] = group 2, 400 mg q.d. (n = 12), All grades

Cc1c(C(=O)Nc2ccc(N3C[C@@H](C)O[C@@H](C)C3)nc2)cccc1-c1ccc(OC(F)(F)F)cc1 [Sonidegib]
86%: Patients with at least one AE suspected to be related to sonidegib (group 1, n = 18)
7 (33) n (%): Grade 3 /4 Creatine kinase elevation during all study period (group 1 (Japanese), All patients, N = 21) | Blood creatine kinase increased (drug-related adverse event) [7]
33%: Drug-related AE: increase in CK levels (group 1, all doses)
1 (11) n (%): Decreased level of consciousness (drug-related adverse event) [4] | Hyperglycemia (drug-related adverse event) [4] | Lymphopenia (drug-related adverse event) [4] | Muscle spasms (drug-related adverse event) [4] | Muscle weakness (drug-related adverse event) [4] | Myoglobin blood increased (drug-related adverse event) [4] | Rhabdomyolysis (drug-related adverse event) [4] | Hepatic function abnormal (drug-related adverse event) [5] | Hyperglycemia (drug-related adverse event) [5] | Lymphopenia (drug-related adverse event) [5] | Muscle weakness (drug-related adverse event) [5] | Myoglobin blood increased (drug-related adverse event) [5] | Rhabdomyolysis (drug-related adverse event) [5] | Decreased level of consciousness (drug-related adverse event) [6] | Hepatic function abnormal (drug-related adverse event) [6]
2 (10) n (%): Muscle spasms (drug-related adverse event) [7] | Rhabdomyolysis (drug-related adverse event) [7] | Hepatic function abnormal (drug-related adverse event) [8] | Blood creatine kinase increased (drug-related adverse event) [9]
3 (33) n (%): Hepatic function abnormal (drug-related adverse event) [4]
5 (56) n (%): Blood creatine kinase increased (drug-related adverse event) [4]
4 (44) n (%): Myalgia (drug-related adverse event) [4]
2 (22) n (%): Alopecia (drug-related adverse event) [4] | Dysgeusia (drug-related adverse event) [4] | Fatigue (drug-related adverse event) [4] | Nausea (drug-related adverse event) [4] | Blood creatine kinase increased (drug-related adverse event) [5] | Blood creatine kinase increased (drug-related adverse event) [6]
1 (8) n (%): Dysgeusia (drug-related adverse event) [1] | Muscle spasms (drug-related adverse event) [1] | Nausea (drug-related adverse event) [1] | Rhabdomyolysis (drug-related adverse event) [1] | Blood creatine kinase increased (drug-related adverse event) [2] | Hepatic function abnormal (drug-related adverse event) [2] | Rhabdomyolysis (drug-related adverse event) [3]
5 (21) n (%): Grade 3 /4 Creatine kinase elevation during all study period (group 2 (Chinese/Taiwanese), All patients, N = 24)
1 (5) n (%): Decreased level of consciousness (drug-related adverse event) [7] | Hyperglycemia (drug-related adverse event) [7] | Lymphopenia (drug-related adverse event) [7] | Muscle weakness (drug-related adverse event) [7] | Myoglobin blood increased (drug-related adverse event) [7] | Hyperglycemia (drug-related adverse event) [8] | Lymphopenia (drug-related adverse event) [8] | Muscle weakness (drug-related adverse event) [8] | Myoglobin blood increased (drug-related adverse event) [8] | Rhabdomyolysis (drug-related adverse event) [8] | Decreased level of consciousness (drug-related adverse event) [9] | Hepatic function abnormal (drug-related adverse event) [9] | Rhabdomyolysis (drug-related adverse event) [9]
19%: Drug-related AE: fatigue (group 1, all doses)
2 (17) n (%): Alopecia (drug-related adverse event) [1] | Blood creatine kinase increased (drug-related adverse event) [1] | Fatigue (drug-related adverse event) [1] | Hepatic function abnormal (drug-related adverse event) [1] | Myalgia (drug-related adverse event) [1] | Grade 3 /4 Creatine kinase elevation during all study period (group 2 (Chinese/Taiwanese), 400 mg qd, N = 12)
40 400 IU/L: Maximum CK level (a patient receiving 600 mg)
29%: Drug-related AE: myalgia (group 1, all doses)
6 (50) n (%): Blood creatine kinase increased (drug-related adverse event) [10]
5320 ng/mL: Myoglobin level at maximum CK level (a patient receiving 600 mg)
single DLT: DLT in cycle 1 (creatine kinase elevation) (group 1, 400 mg) | DLT in cycle 1 (creatine kinase elevation) (group 1, 600 mg)
four: Additional patients with grade 3 or 4 CK elevation after cycle 1 (group 1, 600 mg)
2 (50) n (%): Grade 3 /4 Creatine kinase elevation during all study period (group 2 (Chinese/Taiwanese), 800 mg qd, N = 4)
5 (24) n (%): Hepatic function abnormal (drug-related adverse event) [7]
5 (56) ^† n (%): Grade 3 /4 Creatine kinase elevation during all study period (group 1 (Japanese), 600 mg qd, N = 9)
1 (13) n (%): Grade 3 /4 Creatine kinase elevation during all study period (group 2 (Chinese/Taiwanese), 600 mg qd, N = 8)
no deaths were reported: Deaths (both groups)
4 (19) n (%): Alopecia (drug-related adverse event) [7] | Fatigue (drug-related adverse event) [7]
2 (17) ^† n (%): Grade 3 /4 Creatine kinase elevation during all study period (group 1 (Japanese), 400 mg qd, N = 12)
3 (14) n (%): Dysgeusia (drug-related adverse event) [7] | Nausea (drug-related adverse event) [7] | Blood creatine kinase increased (drug-related adverse event) [8]
0 (0) n (%): Decreased level of consciousness (drug-related adverse event) [1] | Hyperglycemia (drug-related adverse event) [1] | Lymphopenia (drug-related adverse event) [1] | Muscle weakness (drug-related adverse event) [1] | Myoglobin blood increased (drug-related adverse event) [1] | Alopecia (drug-related adverse event) [2] | Decreased level of consciousness (drug-related adverse event) [2] | Dysgeusia (drug-related adverse event) [2] | Fatigue (drug-related adverse event) [2] | Hyperglycemia (drug-related adverse event) [2] | Lymphopenia (drug-related adverse event) [2] | Muscle spasms (drug-related adverse event) [2] | Muscle weakness (drug-related adverse event) [2] | Myalgia (drug-related adverse event) [2] | Myoglobin blood increased (drug-related adverse event) [2] | Nausea (drug-related adverse event) [2] | Rhabdomyolysis (drug-related adverse event) [2] | Alopecia (drug-related adverse event) [3] | Blood creatine kinase increased (drug-related adverse event) [3] | Decreased level of consciousness (drug-related adverse event) [3] | Dysgeusia (drug-related adverse event) [3] | Fatigue (drug-related adverse event) [3] | Hepatic function abnormal (drug-related adverse event) [3] | Hyperglycemia (drug-related adverse event) [3] | Lymphopenia (drug-related adverse event) [3] | Muscle spasms (drug-related adverse event) [3] | Muscle weakness (drug-related adverse event) [3] | Myalgia (drug-related adverse event) [3] | Myoglobin blood increased (drug-related adverse event) [3] | Nausea (drug-related adverse event) [3] | Alopecia (drug-related adverse event) [5] | Decreased level of consciousness (drug-related adverse event) [5] | Dysgeusia (drug-related adverse event) [5] | Fatigue (drug-related adverse event) [5] | Muscle spasms (drug-related adverse event) [5] | Myalgia (drug-related adverse event) [5] | Nausea (drug-related adverse event) [5] | Alopecia (drug-related adverse event) [6] | Dysgeusia (drug-related adverse event) [6] | Fatigue (drug-related adverse event) [6] | Hyperglycemia (drug-related adverse event) [6] | Lymphopenia (drug-related adverse event) [6] | Muscle spasms (drug-related adverse event) [6] | Muscle weakness (drug-related adverse event) [6] | Myalgia (drug-related adverse event) [6] | Myoglobin blood increased (drug-related adverse event) [6] | Nausea (drug-related adverse event) [6] | Rhabdomyolysis (drug-related adverse event) [6] | Alopecia (drug-related adverse event) [8] | Decreased level of consciousness (drug-related adverse event) [8] | Dysgeusia (drug-related adverse event) [8] | Fatigue (drug-related adverse event) [8] | Muscle spasms (drug-related adverse event) [8] | Myalgia (drug-related adverse event) [8] | Nausea (drug-related adverse event) [8] | Alopecia (drug-related adverse event) [9] | Dysgeusia (drug-related adverse event) [9] | Fatigue (drug-related adverse event) [9] | Hyperglycemia (drug-related adverse event) [9] | Lymphopenia (drug-related adverse event) [9] | Muscle spasms (drug-related adverse event) [9] | Muscle weakness (drug-related adverse event) [9] | Myalgia (drug-related adverse event) [9] | Myoglobin blood increased (drug-related adverse event) [9] | Nausea (drug-related adverse event) [9] | Decreased appetite (drug-related adverse event) [10] | Diarrhea (drug-related adverse event) [10] | Dizziness (drug-related adverse event) [10]
24%: Drug-related AE: abnormal hepatic function (group 1, all doses)
400 mg q.d.: Recommended dose (RD) (both groups, East Asian patients) | Recommended dose (RD) (group 1 (Japanese)) | Recommended dose (RD) (group 2 (Chinese/Taiwanese))
No clinically significant changes: Changes in electrocardiogram parameters (during the course of treatment)
